Experimental data pooled from the literature.
Lines come from different studies, so protocols differ.
Target: Leukocyte tyrosine kinase receptor (LTK, Homo sapiens, UniProt P29376)

O=C(NCCCN1CCOCC1)c1ccc(Nc2nccc(-c3cc4ccccc4s3)n2)cc1
remaining binding (binding, competition with immobilised ligand; 1 µM): 100%

CCCOc1ccc([C@@H]2[C@@H](C(=O)O)[C@H](c3ccc4c(c3)OCO4)CN2CC(=O)Nc2c(CC)cccc2CC)cc1
remaining binding (cell-free assay, competition with immobilised ligand; 1 µM): 100%

CCN1CCN(Cc2ccc(C(=O)Nc3ccc(C)c(Oc4ccc5c(c4)CC(=O)N5)c3)cc2C(F)(F)F)CC1
remaining binding (binding, competition with immobilised ligand; 1 µM): 100%

O=C(c1ccc(Nc2nccc(-c3cc4ccccc4s3)n2)cc1)N1CCC(N2CCCC2)CC1
remaining binding (binding, competition with immobilised ligand; 1 µM): 100%

Cc1nc(Cc2cccc(C(F)(F)F)c2)sc1-c1ccc(C(N)=O)nc1
remaining binding (cell-free assay, competition with immobilised ligand; 1 µM): 100%

C[C@@H]1CCN(c2nccc(-c3cnn4ncccc34)n2)C1
remaining binding (binding; 1 µM): 93%

C[C@@H]1CN(c2cc(-c3n[nH]c4ccc(OC5(C)CC5)cc34)ncn2)C[C@H](C)O1
remaining binding (cell-free assay, competition with immobilised ligand; 0.1 µM): 84%

CC1CCCN1c1nccc(-c2cnn3ncccc23)n1 (stereo not shown)
remaining binding (binding; 1 µM): 100%

CNC(=O)[C@@H]1CC[C@@H](n2c(-c3ccc4cnccc4c3)nc3ccc(C(=O)NCc4cccc(C(N)=O)c4)cc32)C1
remaining binding (binding, competition with immobilised ligand; 1 µM): 89%

O=C1CCc2cc(Nc3cc(OC4CCOCC4)c([N+](=O)[O-])cc3Cl)ccc2N1
remaining binding (cell-free assay, competition with immobilised ligand; 1 µM): 100%

O=C(c1ccc(Nc2ncc(Cl)c(-c3cc4ccccc4s3)n2)cc1)N1CCC(N2CCCC2)CC1
remaining binding (binding, competition with immobilised ligand; 1 µM): 100%

CC(=O)C1=C(C)N(c2cccc(C(F)(F)F)c2)C(=O)N[C@@H]1c1ccc(C#N)nc1
remaining binding (cell-free assay, competition with immobilised ligand; 1 µM): 92.6%

COc1ccnn2ncc(-c3ccnc(N(C)C)n3)c12
remaining binding (binding; 1 µM): 98%

O=C(Nc1c[nH]nc1C(=O)NC1CCNCC1)c1cc(F)cc(F)c1
remaining binding (binding, competition with immobilised ligand; 1 µM): 74%

FC(F)(F)Oc1cccc(-c2cnc3ccc(-c4ccncc4)nn23)c1
remaining binding (cell-free assay, competition with immobilised ligand; 5 µM): 100%

Cc1cnn2ncc(-c3ccnc(N(C)C)n3)c2c1
remaining binding (binding; 1 µM): 98%

C[C@@H](c1ccc(-n2cnc3c(N)ncnc32)cc1)N1CCc2nn(C)c(Cc3ccccc3)c2C1=O
remaining binding (binding, competition with immobilised ligand; 0.1 µM): 87%

CN(c1nccc(-c2cnn3ncccc23)n1)C1CC1
remaining binding (binding; 1 µM): 100%

Cc1cc(-c2cc(C(F)(F)F)ccc2O[C@H]2C[C@@]2(CNS(=O)(=O)c2ccc([N+](=O)[O-])cc2)c2ccc(F)cc2F)[nH]n1
remaining binding (cell-free assay, competition with immobilised ligand; 0.3 µM): 6.9%

N[C@H]1CCN(c2nccc(-c3cnn4ncccc34)n2)C1
remaining binding (binding; 1 µM): 100%

CN([C@@H]1CCc2c(CC(=O)O)c3cc(S(C)(=O)=O)ccc3n2C1)S(=O)(=O)c1ccc(F)cc1
remaining binding (cell-free assay, competition with immobilised ligand; 1 µM): 100%

COc1ncc2cc3ccccc3nc2c1C#N
remaining binding (cell-free assay, competition with immobilised ligand; 5 µM): 100%
